Reference: ChEMBL document CHEMBL5352453, “Hit-to-lead optimization of a 2-aminobenzimidazole series as new candidates for chagas disease” (Eur J Med Chem, 2023)
pIC50: −log10 of the molar value.

Experiments:
[1] = Drug metabolism in S9 cells assessed as turnover; conditions: mouse
[2] = Selectivity index, ratio of CC50 for cytotoxicity against human MRC5 cells to EC50 for Trypanosoma cruzi Tulahuen CL2 amastigotes expressing beta galactosidase infected in human MRC5 cells; format: toxicity, cell-based; conditions: read-out: Selectivity Index
Method in brief: (§1)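 T. cruzi Tulahuen CL2 β-galactosidase strain grown in MRC-5 cells (MEM, 5% heat-inactivated FCS, 37 °C, 5% CO2). MRC-5 cells (4 x 10^3/well) plus parasites (4 x 10^4/well) exposed 7 days to 4-fold dilutions from 64 µM down; final DMSO <1%. CPRG with Nonidet added, absorbance at 540 nm after 4 h. IC50 calculated against untreated-infected (100%) and non-infected (0%) controls. SI = MRC-5 CC50/IC50.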

[3] = Metabolic stability in CD1 mouse liver microsomes assessed as intrinsic clearance measured upto 60 mins by LC-MS/MS analysis; format: ADME; conditions: read-out: CLH
Method in brief: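 CD1 mouse liver microsomes at 0.25 mg/mL, compound at 0.5 µM, pH 7.4, 37 °C, started with NADPH. Sampled at 0, 5, 10, 20, 30 and 60 min and quenched with acetonitrile:methanol containing tolbutamide. Measured by LC-MS/MS; CLint (k × 1000/0.25, µL/min/mg) derived by non-linear regression of % remaining over time.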

Trypanosoma cruzi [4] = experiment: Antitrypanosomal activity against Trypanosoma cruzi Tulahuen CL2 amastigotes expressing beta galactosidase infected in human MRC5 cells assessed as reduction in parasite burden using chlorophenol red beta-D-galactopyranoside as substrate and measured after 7 days by spectrophotometric analysis; format: functional, organism-based; conditions: Tulahuen CL2, MRC5, 168 h
Method in brief: as §1

Trypanosoma cruzi [5] = experiment: Antitrypanosomal activity against intracellular Trypanosoma cruzi amastigote infected mouse 3T3 cells assessed as reduction in amastigote population measured after 48 hrs
[6] = Passive permeability of the compound at 10 uM at pH 6.5 to 7.4 donor portion/acceptor portion by PAPMA assay; format: ADME; conditions: not told, read-out: permeability
Method in brief: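 PAMPA on pre-coated membranes. Donor holds 10 µM compound in PBS pH 6.5; acceptor holds PBS pH 7.4. Incubated 5 h at 37 °C. Donor, acceptor and initial donor samples quenched and quantified by LC-MS/MS to calculate effective permeability (Pe). Run in triplicate.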

[7] = Kinetic solubility of the compound at pH 7.4 PBS buffer measured after 24 hrs shaken by LC-MS/MS analysis; format: physicochemical; conditions: read-out: Kinetic_solubility
Method in brief: (§2)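 Compounds from 10 mM DMSO stocks diluted in PBS pH 7.4 or pH 2.0 to 250 µM final, 2.5% DMSO, in duplicate. Shaken 24 ± 1 h at 200 rpm, room temperature, then centrifuged to remove precipitate. Supernatant quantified by LC-MS/MS against per-compound calibration at 1–50 µM.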

[8] = Cytotoxicity against human HepG2 cells assessed as reduction in cell viability measured after 24 hrs by colorimetric assay; format: toxicity, cell-based
Trypanosoma cruzi [9] = experiment: Antitrypanosomal activity against intracellular Trypanosoma cruzi amastigote infected primary peritoneal mouse macrophages assessed as reduction in amastigote population; format: functional; design: concentration or dose not given beside the values
Method in brief: (§3)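 High-content imaging of primary mouse macrophages infected with T. cruzi. Counts both amastigotes per cell and percentage of infected cells. 96 h exposure, with maximal activity scored at 10 µM. IC50 and IC90 against intracellular amastigotes taken from the same 96 h incubation.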

Trypanosoma cruzi [10] = experiment: Antitrypanosomal activity against intracellular Trypanosoma cruzi amastigote infected primary peritoneal mouse macrophages assessed as reduction in infection rate; format: functional
Method in brief: as §3

Trypanosoma cruzi [11] = experiment: Antitrypanosomal activity against intracellular Trypanosoma cruzi amastigote infected primary peritoneal mouse macrophages assessed as reduction in amastigote population measured after 96 hrs; format: functional, organism-based; conditions: for pIC50: 96 h; for IC90: time 96 hrs
Method in brief: as §3

[12] = Cytotoxicity against primary peritoneal mouse macrophages assessed as reduction in cell viability measured after 24 hrs by colorimetric assay; format: toxicity, cell-based, Peritoneal macrophage
[13] = Kinetic solubility of the compound at pH 2 PBS buffer measured after 24 hrs shaken by LC-MS/MS analysis; format: physicochemical; conditions: read-out: Kinetic_solubility
Method in brief: as §2

[14] = Cytotoxicity against human MRC5 cells assessed as reduction in cell viability measured after 24 hrs by colorimetric assay; format: toxicity, cell-based
[15] = Cytotoxicity against mouse 3T3 cells assessed as reduction in cell viability measured after 24 hrs by colorimetric assay; format: toxicity, cell-based; conditions: NIH3T3 cells
[16] = Cytotoxicity against rat L6 cells assessed as reduction in cell viability measured after 24 hrs by colorimetric assay; format: toxicity, cell-based

Structure (SMILES) | microsomal CLint [3] [µL/min/mg] | selectivity ratio [2] | pIC50 (Trypanosoma cruzi [4]) | further results
CCCn1c(NC(=O)c2cccnc2)nc2cc(F)ccc21 | 164 | > 8 | 5.09 | metabolised [1]: 1.91%
O=C(Cn1ccnc1[N+](=O)[O-])NCc1ccccc1 [BENZNIDAZOLE] | – | – | – | pIC50 (Trypanosoma cruzi [5]): 5.59; Activity (Trypanosoma cruzi [9]): 99%; inhibition (INH) (Trypanosoma cruzi [10]): 94%; pIC50 (Trypanosoma cruzi [11]): 5.58; IC90 (Trypanosoma cruzi [11]): 12600 nM
CCCn1c(NC(=O)c2ccccn2)nc2cc(F)ccc21 | 413 | 7 | 5.96 | metabolised [1]: 66.2%
CCCn1c(NC(=O)Cc2ccc(F)cc2)nc2c(F)cccc21 | 715 | 1 | < 4.19 | –
O=C(Nc1nc2cc(F)ccc2n1C1CCOCC1)c1ccc(C(F)(F)F)nc1 | 23 | > 2 | 4.46 | –
CS(=O)(=O)c1ccc2c(c1)nc(NC(=O)c1ccnc(C(F)(F)F)c1)n2CC(F)(F)F | 23 | 5 | 6.26 | –
CC(C)(C)Cn1c(NC(=O)c2cc(C(F)(F)F)n[nH]2)nc2cc(C#N)cnc21 | 23 | 3 | 5.82 | –
CCCn1c(NC(=O)c2cccnc2)nc2cccnc21 | 275 | > 15 | 5.36 | –
N#Cc1ccc2nc(NC(=O)c3cc(C(F)(F)F)n[nH]3)n(CC(F)(F)F)c2c1 | 25 | > 42 | 5.82 | Papp at 10 µM [6]: 2 ×10⁻⁶ cm/s; solubility kinetic at 24 h [7]: < 1 µM; CC50 at 24 h [8]: 1800 nM; Activity (Trypanosoma cruzi [9]): 99%; inhibition (INH) (Trypanosoma cruzi [10]): 97%; pIC50 (Trypanosoma cruzi [11]): 6.24; IC90 (Trypanosoma cruzi [11]): 880 nM; CC50 at 24 h [12]: 25000 nM; solubility kinetic at 24 h [13]: < 1 µM; CC50 at 24 h [14]: > 64000 nM; CC50 at 24 h [15]: > 40000 nM; CC50 at 24 h [16]: 12000 nM
Cn1nccc1C(=O)Nc1nc2cncnc2n1CC(F)(F)F | 24 | 3 | 5.09 | –
CC[C@@H]([C@H](C)O)n1ncn(-c2ccc(N3CCN(c4ccc(OC[C@@H]5CO[C@@](Cn6cncn6)(c6ccc(F)cc6F)C5)cc4)CC3)cc2)c1=O [POSACONAZOLE] | – | – | – | pIC50 (Trypanosoma cruzi [5]): 8.70; Activity (Trypanosoma cruzi [9]): 100%; inhibition (INH) (Trypanosoma cruzi [10]): 98%; pIC50 (Trypanosoma cruzi [11]): 9.00; IC90 (Trypanosoma cruzi [11]): 2 nM
CCCn1c(NC(=O)c2ccccn2)nc2cccnc21 | 265 | > 8 | 5.08 | –
CCCn1c(NC(=O)Cc2ccc(F)cc2)nc2cccnc21 | 1500 | > 49 | 5.89 | –
N#Cc1ccc2nc(NC(=O)c3ncc(F)cc3F)n(CC(F)(F)F)c2c1 | 253 | 3 | 4.77 | –
N#Cc1ccc2nc(NC(=O)c3ccn(C4CC4)n3)n(CC(F)(F)F)c2c1 | 299 | > 15 | 5.37 | –
N#Cc1ccc2nc(NC(=O)c3ccc(C(F)(F)F)nc3)n(CC(F)(F)F)c2c1 | 18 | > 25 | 5.59 | Papp at 10 µM [6]: 5.4 ×10⁻⁶ cm/s; solubility kinetic at 24 h [7]: < 1 µM; CC50 at 24 h [8]: 1100 nM; Activity (Trypanosoma cruzi [9]): 99%; inhibition (INH) (Trypanosoma cruzi [10]): 98%; pIC50 (Trypanosoma cruzi [11]): 6.72; IC90 (Trypanosoma cruzi [11]): 570 nM; CC50 at 24 h [12]: 8000 nM; solubility kinetic at 24 h [13]: < 1 µM; CC50 at 24 h [14]: > 64000 nM; CC50 at 24 h [15]: > 40000 nM; CC50 at 24 h [16]: 18000 nM
CC(C)(C)Cn1c(NC(=O)c2cccnc2)nc2cc(F)c(F)cc21 | 131 | > 80 | 6.10 | –
CCCn1c(NC(=O)Cc2cc(F)ccc2F)nc2cc(F)c(F)cc21 | 389 | 52 | 6.24 | –

Second part, led by results:

microsomal CLint [3] [µL/min/mg] | Structure (SMILES) | selectivity ratio [2] | pIC50 (Trypanosoma cruzi [4]) | further results
27 | N#Cc1ccc2nc(NC(=O)c3ccnc(C(F)(F)F)c3)n(CC(F)(F)F)c2c1 | > 231 | 6.55 | pIC50 (Trypanosoma cruzi [5]): 5.88; Papp at 10 µM [6]: 2.3 ×10⁻⁶ cm/s; solubility kinetic at 24 h [7]: < 1 µM; CC50 at 24 h [8]: 2400 nM; Activity (Trypanosoma cruzi [9]): 98%; inhibition (INH) (Trypanosoma cruzi [10]): 91%; pIC50 (Trypanosoma cruzi [11]): 6.85; IC90 (Trypanosoma cruzi [11]): 310 nM; CC50 at 24 h [12]: 4000 nM; solubility kinetic at 24 h [13]: < 1 µM; CC50 at 24 h [14]: > 64000 nM; CC50 at 24 h [15]: > 40000 nM; CC50 at 24 h [16]: 50000 nM
72 | CN1CCC(n2c(NC(=O)c3ccnn3C)nc3ccc(C#N)cc32)CC1 | > 2 | 4.47 | –
154 | Cn1nccc1C(=O)Nc1nc2ccc(C#N)cc2n1CCF | 2 | 5.08 | –
181 | Cc1cc(C(=O)Nc2nc3ccc(C#N)cc3n2CC(F)(F)F)nn1C | 1 | 4.19 | –
23 | CC(C)(O)Cn1c(NC(=O)c2ccc(C(F)(F)F)nc2)nc2ccc(C#N)cc21 | 1 | 4.43 | –
20 | Cn1nccc1C(=O)Nc1nc2ccc(C#N)cc2n1CC(F)(F)F | 8 | 5.80 | –
31 | Cn1nccc1C(=O)Nc1nc2cc(C#N)cnc2n1CC(C)(C)C | 5 | 6.30 | –
98 | COCCn1c(NC(=O)c2ccnn2C)nc2ccc(C#N)cc21 | > 7 | 5.06 | –
87 | CC(C)(C)Cn1c(NC(=O)c2cccnc2)nc2ccc(C#N)cc21 | > 7 | 5.06 | –
28 | Cn1nc(C(F)(F)F)cc1C(=O)Nc1nc2ccc(C#N)cc2n1CC(F)(F)F | 34 | 6.64 | pIC50 (Trypanosoma cruzi [5]): 6.00; Papp at 10 µM [6]: 2.4 ×10⁻⁶ cm/s; solubility kinetic at 24 h [7]: < 1 µM; CC50 at 24 h [8]: 1100 nM; Activity (Trypanosoma cruzi [9]): 99%; inhibition (INH) (Trypanosoma cruzi [10]): 97%; pIC50 (Trypanosoma cruzi [11]): 6.72; IC90 (Trypanosoma cruzi [11]): 360 nM; CC50 at 24 h [12]: 1000 nM; solubility kinetic at 24 h [13]: < 1 µM; CC50 at 24 h [14]: 8000 nM; CC50 at 24 h [15]: > 40000 nM; CC50 at 24 h [16]: 19000 nM
23 | Cn1nccc1C(=O)Nc1nc2ccc(C#N)cc2n1CC(C)(C)O | > 5 | 4.89 | –
226 | CCCn1c(NC(=O)Cc2ccc(Cl)cc2)nc2ccc(C#N)cc21 | > 3 | 4.62 | –
23 | Cc1nnnn1CC(=O)Nc1nc2ccc(C#N)cc2n1CC(F)(F)F | > 1 | 4.30 | –
